Test results published in ChEMBL document CHEMBL3098013, “Novel pyrazole integrated 1,3,4-oxadiazoles: synthesis, characterization and antimicrobial evaluation” (2014).
≈ marks a conversion by molar mass, not a printed value.

Columns and labels:
Format in all cases: functional
Fusarium verticillioides [1] = assay: Antimicrobial activity against Fusarium moniliforme MTCC 156 after 48 hrs by microdilution method; conditions: MTCC 156, 48 h
Outline: (§1)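 The minimal inhibitory concentration was determined by dilution, alongside minimal bactericidal concentration for bacterial strains and minimal fungicidal concentration for fungal strains. Tests were run in six replicates, and the value is the mean of at least three determinations.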

Fusarium oxysporum [2] = assay: Antimicrobial activity against Fusarium oxysporum MTCC 284 after 48 hrs by microdilution method; conditions: MTCC 284, 48 h; outline: as §1
Aspergillus niger [3] = assay: Antimicrobial activity against Aspergillus niger MTCC 281 after 48 hrs by microdilution method; conditions: MTCC 281, 48 h; outline: as §1
Aspergillus flavus [4] = assay: Antimicrobial activity against Aspergillus flavus MTCC 873 after 48 hrs by microdilution method; conditions: MTCC 873, 48 h; outline: as §1
Klebsiella pneumoniae [5] = assay: Antimicrobial activity against Klebsiella pneumoniae MTCC 3384 after 24 hrs by microdilution method; conditions: MTCC 3384, 24 h; outline: as §1
Escherichia coli [6] = assay: Antimicrobial activity against Escherichia coli MTCC 724 after 24 hrs by microdilution method; conditions: MTCC 724, 24 h; outline: as §1
Staphylococcus aureus [7] = assay: Antimicrobial activity against Staphylococcus aureus MTCC 96 after 24 hrs by microdilution method; conditions: MTCC 96, 24 h; outline: as §1
Bacillus cereus [8] = assay: Antimicrobial activity against Bacillus cereus MTCC 8372 after 24 hrs by microdilution method; conditions: MTCC 8372, 24 h; outline: as §1
Fusarium verticillioides [9] = assay: Antimicrobial activity against Fusarium moniliforme MTCC 156 at 100 ug/ml after 48 hrs by disc diffusion method; conditions: MTCC 156, 48 h, read-out: DIZ
Outline: (§2)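 Agar diffusion read-out is the diameter of the inhibition zone in mm. Each test was run in six replicates and reported as mean ± standard deviation, taken from at least three determinations.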

Fusarium verticillioides [10] = assay: Antimicrobial activity against Fusarium moniliforme MTCC 156 at 50 ug/ml after 48 hrs by disc diffusion method; conditions: MTCC 156, 48 h, read-out: DIZ; outline: as §2
Fusarium oxysporum [11] = assay: Antimicrobial activity against Fusarium oxysporum MTCC 284 at 100 ug/ml after 48 hrs by disc diffusion method; conditions: MTCC 284, 48 h, read-out: DIZ; outline: as §2
Fusarium oxysporum [12] = assay: Antimicrobial activity against Fusarium oxysporum MTCC 284 at 50 ug/ml after 48 hrs by disc diffusion method; conditions: MTCC 284, 48 h, read-out: DIZ; outline: as §2
Aspergillus niger [13] = assay: Antimicrobial activity against Aspergillus niger MTCC 281 at 100 ug/ml after 48 hrs by disc diffusion method; conditions: MTCC 281, 48 h, read-out: DIZ; outline: as §2
Aspergillus niger [14] = assay: Antimicrobial activity against Aspergillus niger MTCC 281 at 50 ug/ml after 48 hrs by disc diffusion method; conditions: MTCC 281, 48 h, read-out: DIZ; outline: as §2
Aspergillus flavus [15] = assay: Antimicrobial activity against Aspergillus flavus MTCC 873 at 100 ug/ml after 48 hrs by disc diffusion method; conditions: MTCC 873, 48 h, read-out: DIZ; outline: as §2
Aspergillus flavus [16] = assay: Antimicrobial activity against Aspergillus flavus MTCC 873 at 50 ug/ml after 48 hrs by disc diffusion method; conditions: MTCC 873, 48 h, read-out: DIZ; outline: as §2
Klebsiella pneumoniae [17] = assay: Antimicrobial activity against Klebsiella pneumoniae MTCC 3384 at 100 ug/ml after 24 hrs by disc diffusion method; conditions: MTCC 3384, 24 h, read-out: DIZ; outline: as §2
Escherichia coli [18] = assay: Antimicrobial activity against Escherichia coli MTCC 724 at 100 ug/ml after 24 hrs by disc diffusion method; conditions: MTCC 724, 24 h, read-out: DIZ; outline: as §2
Klebsiella pneumoniae [19] = assay: Antimicrobial activity against Klebsiella pneumoniae MTCC 3384 at 50 ug/ml after 24 hrs by disc diffusion method; conditions: MTCC 3384, 24 h, read-out: DIZ; outline: as §2
Escherichia coli [20] = assay: Antimicrobial activity against Escherichia coli MTCC 724 at 50 ug/ml after 24 hrs by disc diffusion method; conditions: MTCC 724, 24 h, read-out: DIZ; outline: as §2
Staphylococcus aureus [21] = assay: Antimicrobial activity against Staphylococcus aureus MTCC 96 at 100 ug/ml after 24 hrs by disc diffusion method; conditions: MTCC 96, 24 h, read-out: DIZ; outline: as §2
Staphylococcus aureus [22] = assay: Antimicrobial activity against Staphylococcus aureus MTCC 96 at 50 ug/ml after 24 hrs by disc diffusion method; conditions: MTCC 96, 24 h, read-out: DIZ; outline: as §2
Bacillus cereus [23] = assay: Antimicrobial activity against Bacillus cereus MTCC 8372 at 100 ug/ml after 24 hrs by disc diffusion method; conditions: MTCC 8372, 24 h, read-out: DIZ; outline: as §2
Bacillus cereus [24] = assay: Antimicrobial activity against Bacillus cereus MTCC 8372 at 50 ug/ml after 24 hrs by disc diffusion method; conditions: MTCC 8372, 24 h, read-out: DIZ; outline: as §2

Structure (SMILES)	MFC (Fusarium verticillioides [1]) [µg/mL]	MIC (Fusarium verticillioides [1]) [µg/mL]	MFC (Fusarium oxysporum [2]) [µg/mL]	MIC (Fusarium oxysporum [2]) [µg/mL]	MFC (Aspergillus niger [3]) [µg/mL]	MIC (Aspergillus niger [3]) [µg/mL]	MFC (Aspergillus flavus [4]) [µg/mL]	MIC (Aspergillus flavus [4]) [µg/mL]	MBC (Klebsiella pneumoniae [5]) [µg/mL]	MIC (Klebsiella pneumoniae [5]) [µg/mL]	MBC (Escherichia coli [6]) [µg/mL]	MIC (Escherichia coli [6]) [µg/mL]	MBC (Staphylococcus aureus [7]) [µg/mL]	MIC (Staphylococcus aureus [7]) [µg/mL]	MBC (Bacillus cereus [8]) [µg/mL]	MIC (Bacillus cereus [8]) [µg/mL]	zone of inhibition at 100 µg/mL (Fusarium verticillioides [9]) [mm]	zone of inhibition at 50 µg/mL (Fusarium verticillioides [10]) [mm]	zone of inhibition at 100 µg/mL (Fusarium oxysporum [11]) [mm]	zone of inhibition at 50 µg/mL (Fusarium oxysporum [12]) [mm]	further results
Cc1c(-c2nnc(-c3ccc([N+](=O)[O-])cc3)o2)c(-c2ccccc2)nn1-c1ccccc1	290 (≈ 685 µM)	50 (≈ 118 µM)	275 (≈ 649 µM)	40 (≈ 94.5 µM)	280 (≈ 661 µM)	45 (≈ 106 µM)	290 (≈ 685 µM)	55 (≈ 130 µM)	185 (≈ 437 µM)	25 (≈ 59 µM)	180 (≈ 425 µM)	25 (≈ 59 µM)	190 (≈ 449 µM)	25 (≈ 59 µM)	200 (≈ 472 µM)	25 (≈ 59 µM)	8	6	8	6	zone of inhibition at 100 µg/mL (Aspergillus niger [13]): 11 mm; zone of inhibition at 50 µg/mL (Aspergillus niger [14]): 2 mm; zone of inhibition at 100 µg/mL (Aspergillus flavus [15]): 12 mm; zone of inhibition at 50 µg/mL (Aspergillus flavus [16]): 3 mm; zone of inhibition at 100 µg/mL (Klebsiella pneumoniae [17]): 10 mm; zone of inhibition at 100 µg/mL (Escherichia coli [18]): 20 mm; zone of inhibition at 50 µg/mL (Klebsiella pneumoniae [19]): 7 mm; zone of inhibition at 50 µg/mL (Escherichia coli [20]): 11 mm; zone of inhibition at 100 µg/mL (Staphylococcus aureus [21]): 10 mm; zone of inhibition at 50 µg/mL (Staphylococcus aureus [22]): 5 mm; zone of inhibition at 100 µg/mL (Bacillus cereus [23]): 14 mm; zone of inhibition at 50 µg/mL (Bacillus cereus [24]): 6 mm
Cc1c(C(=O)NN)c(-c2ccccc2)nn1-c1ccccc1	280 (≈ 958 µM)	50 (≈ 171 µM)	270 (≈ 924 µM)	45 (≈ 154 µM)	260 (≈ 889 µM)	45 (≈ 154 µM)	275 (≈ 941 µM)	40 (≈ 137 µM)	230 (≈ 787 µM)	35 (≈ 120 µM)	240 (≈ 821 µM)	35 (≈ 120 µM)	250 (≈ 855 µM)	40 (≈ 137 µM)	260 (≈ 889 µM)	40 (≈ 137 µM)	6	4	8	3	zone of inhibition at 100 µg/mL (Aspergillus niger [13]): 8 mm; zone of inhibition at 50 µg/mL (Aspergillus niger [14]): 2 mm; zone of inhibition at 100 µg/mL (Aspergillus flavus [15]): 6 mm; zone of inhibition at 50 µg/mL (Aspergillus flavus [16]): 2 mm; zone of inhibition at 100 µg/mL (Klebsiella pneumoniae [17]): 8 mm; zone of inhibition at 100 µg/mL (Escherichia coli [18]): 11 mm; zone of inhibition at 50 µg/mL (Klebsiella pneumoniae [19]): 5 mm; zone of inhibition at 50 µg/mL (Escherichia coli [20]): 9 mm; zone of inhibition at 100 µg/mL (Staphylococcus aureus [21]): 9 mm; zone of inhibition at 50 µg/mL (Staphylococcus aureus [22]): 2 mm; zone of inhibition at 100 µg/mL (Bacillus cereus [23]): 6 mm; zone of inhibition at 50 µg/mL (Bacillus cereus [24]): 4 mm
Cc1c(-c2nnc(-c3ccc([N+](=O)[O-])cc3)o2)c(-c2ccc([N+](=O)[O-])cc2)nn1-c1ccccc1	290 (≈ 619 µM)	55 (≈ 117 µM)	280 (≈ 598 µM)	50 (≈ 107 µM)	275 (≈ 587 µM)	45 (≈ 96.1 µM)	275 (≈ 587 µM)	40 (≈ 85.4 µM)	170 (≈ 363 µM)	25 (≈ 53.4 µM)	175 (≈ 374 µM)	25 (≈ 53.4 µM)	155 (≈ 331 µM)	20 (≈ 42.7 µM)	160 (≈ 342 µM)	20 (≈ 42.7 µM)	18	8	16	8	zone of inhibition at 100 µg/mL (Aspergillus niger [13]): 14 mm; zone of inhibition at 50 µg/mL (Aspergillus niger [14]): 6 mm; zone of inhibition at 100 µg/mL (Aspergillus flavus [15]): 11 mm; zone of inhibition at 50 µg/mL (Aspergillus flavus [16]): 8 mm; zone of inhibition at 100 µg/mL (Klebsiella pneumoniae [17]): 16 mm; zone of inhibition at 100 µg/mL (Escherichia coli [18]): 22 mm; zone of inhibition at 50 µg/mL (Klebsiella pneumoniae [19]): 8 mm; zone of inhibition at 50 µg/mL (Escherichia coli [20]): 12 mm; zone of inhibition at 100 µg/mL (Staphylococcus aureus [21]): 20 mm; zone of inhibition at 50 µg/mL (Staphylococcus aureus [22]): 12 mm; zone of inhibition at 100 µg/mL (Bacillus cereus [23]): 22 mm; zone of inhibition at 50 µg/mL (Bacillus cereus [24]): 14 mm
